FLuc act counter: affects firefly luciferase, flagging false hits in luciferase stimulation screens; AID 1027; ATPlite luciferase biochemical, luminescence, 10 min; 0 = ATP-free wells, 1 = DMSO control; activation factor at 10 µM; P08659; 200,000 tested, under 10 active;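 active means luciferase activation factor, scaled between plate controls, of at least 2 with compound at 10 µM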
Target sequence (P08659 whole entry, looked up): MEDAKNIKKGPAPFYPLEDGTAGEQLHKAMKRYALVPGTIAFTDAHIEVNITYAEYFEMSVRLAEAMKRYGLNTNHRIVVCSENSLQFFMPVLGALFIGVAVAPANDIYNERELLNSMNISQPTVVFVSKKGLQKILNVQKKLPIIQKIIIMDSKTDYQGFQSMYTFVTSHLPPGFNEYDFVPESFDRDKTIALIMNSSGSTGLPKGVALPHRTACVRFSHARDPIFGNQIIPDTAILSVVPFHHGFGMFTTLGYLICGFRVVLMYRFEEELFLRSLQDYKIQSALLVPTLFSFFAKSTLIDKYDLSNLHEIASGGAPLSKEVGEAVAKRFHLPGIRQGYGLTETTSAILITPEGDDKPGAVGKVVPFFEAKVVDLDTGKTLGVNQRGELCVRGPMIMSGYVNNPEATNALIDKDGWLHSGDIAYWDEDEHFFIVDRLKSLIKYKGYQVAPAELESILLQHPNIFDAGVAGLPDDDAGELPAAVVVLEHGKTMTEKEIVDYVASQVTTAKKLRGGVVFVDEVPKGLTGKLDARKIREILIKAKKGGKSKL
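Assay system: Luciferase/luciferin detection reagent, cell-free biochemical luciferase assay / Also added: ATP substrate / Schedule: 10 min at ambient temperature / Measured by: luminescence measurement of luciferase light output / Benchmarks: low control with PBS replacing ATP, high control enzyme plus ATP without compound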
SDO1 yeast rescue: restores growth of sdo1-depleted yeast. S. cerevisiae sdo1-depleted JHY4D growth rescue, OD600 30 h; hits give high values; pdr5 snq2 efflux-pump mutant strain. AID 817. actives 0.21% (n = 140,000). z-score at 10 µM;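 active means z-score above 3 at both the 24 hr and the 30 hr optical density reads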;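 further: z-score against mean and SD of all compound wells on the same plate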
APP 5'UTR act: activates APP 5'UTR luciferase reporter; SH-SY5Y APP 5'UTR luciferase reporter, luminescence; zero percent = DMSO vehicle wells; activation, % at 2 µM; actives 1% (n = 190,000); AID 1276;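 active means activation above a set limit, based on mean plus 3 SD of controls, cut at about 140% in these data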
NF-kB neuron act: NF-kB expression increase, human neuronal cells. NF-kB reporter expression; hits give high values. fold change at 12.5 µM. actives 1.6% (n = 190,000). AID 1239; in the data active means fold change above about 3.3
FLuc inh counter: inhibits firefly luciferase, flagging false hits in luciferase inhibition screens; ATPLite firefly luciferase biochemical luminescence, 10 min; AID 1006; actives 1.5% (n = 200,000); inhibition, % at 10 µM; P08659;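 active means inhibition above about 50% when tested at 10 µM, limit read from the data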
STAT1 act: increases IFN-gamma driven STAT1 reporter signal. NIH 3T3 STAT1-luciferase reporter, luminescence; 100% = IFN-gamma alone, no compound. activation (% of control), % at 5.5 µM. actives 2.6% (n = 200,000);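 active means activation above the screen-wide mean activation plus 3 SD, cut at about 130% in these data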;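 further: raw ratio to IFN-gamma control signal so 100% means no change and 0% no light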
Starred values were filed as active, the others as inactive; · = no result shown. The list is not random: actives were taken first. Their share in the collection is about 4.3%.

SMILES | FLuc act counter | SDO1 yeast rescue | APP 5'UTR act | NF-kB neuron act | FLuc inh counter | STAT1 act
O=C(CCc1nc2ccccc2s1)OCc1ccccc1F | 1.1 | -0.02 | -1 | 1.3 | -6 | 102
Cc1nc2ccc([N+](=O)[O-])cc2[nH]1 | 1 | · | 47 | 0.95 | -2 | 95
Oc1ccc(N=C/C=C/c2cccc(Br)c2)cc1-c1nc2ccccc2s1 | 0.6 | -1.7 | 44 | 1.3 | 38 | 144*
c1ccc(Cn2ccc(-c3cnc(-c4ccccc4)s3)n2)cc1 | 0.6 | -0.73 | 125 | 6.8* | 44 | 142*
O=C(NCCN1CCOCC1)c1cc(-c2ccc(Br)cc2)on1 | 1 | 0.02 | 2 | 0.93 | 0 | 99
Nc1ccc2nc(C(F)(F)F)[nH]c2c1 | 1.1 | · | 6 | 1.1 | -8 | 103
CN(C)S(=O)(=O)Oc1cccc(C(=O)Nc2cccc(Cl)c2)c1 | 1 | -3 | 72 | 1.6 | 4 | 116
CCCCOc1ccc(-c2nnc(N)s2)cc1 | 0.6 | -0.15 | 25 | 2.1 | 41 | 126
CCOC(=O)c1c(C)c(-c2ccccc2)n(CC(=O)N2CCCC2)c1C | 1.1 | -1.1 | -7 | 0.99 | -8 | 103
CC(C)(C)C(=O)Nc1nnc(SCC(=O)Nc2ccc3c(c2)OCO3)s1 | 0.9 | 0.2 | 6 | 0.84 | 6 | 106
CCOc1ccc(CNC(=O)c2ccc(Sc3ccc(C)cc3)c(NC(C)=O)c2)cc1 | 1.1 | -0.89 | -3 | 0.85 | -7 | 101
COc1ccc(Nc2nnc(SCc3cc(=O)n4ccsc4n3)s2)cc1 | 1.1 | -0.59 | 10 | 0.35 | -8 | 98
Nc1ccc2oc(-c3ccc4nc[nH]c4c3)nc2c1 | 0.2 | 0.47 | 11 | 1.3 | 83* | 132*
CCOc1ccc(NC(=O)c2ccc(CC)s2)c([N+](=O)[O-])c1 | 1 | · | 79 | 1.8 | 2 | 133*
Nc1ncn(CC(=O)c2ccccc2)n1 | 1.1 | · | 28 | 6.2* | -7 | 98
CC(C)(C)C1CCc2c(C(=O)N/N=C/c3cccs3)csc2C1 (stereo unspecified) | 0.9 | -0.55 | 17 | 2.4 | 7 | 129*
O=C(Nc1ccccn1)c1cc2ccccc2o1 | 0.1 | 1.6 | 86 | 3.2 | 95* | 59
Cc1ccc(NC(=O)/C=C/c2ccc(Cl)cc2)nc1 | 0.9 | · | 55 | 1.7 | 6 | 137*
CCOC(=O)C(C(C)=O)c1c(Br)c(O)c(O)c2c(C(=O)c3ccc(C)cc3)coc12 (stereo unspecified) | 1.1 | -0.68 | 5 | 4.5* | -5 | 94
COc1ccc(/C=C/c2noc(-c3ccccc3O)n2)cc1 | 0.5 | 0.78 | 71 | 1 | 54* | 100
O=C(CCCO)N/N=C/c1ccccc1[N+](=O)[O-] | 1.1 | 0.35 | -7 | 1.1 | -5 | 91
O=C(NNC(=S)Nc1ccccc1)c1ccc2ncccc2c1 | 0.8 | · | 16 | 1.6 | 19 | 122
CC(C)(C)NC(=S)NNC(=O)c1ccc2ncccc2c1 | 0.9 | · | 82 | 1 | 9 | 136*
CCCOC(=O)CSc1nnc(-c2ccc(Cl)cc2Cl)o1 | 0.9 | -0.74 | -7 | 1.1 | 9 | 94
O=C(Cc1ccccc1[N+](=O)[O-])NCc1ccc(Cl)cc1Cl | 0.4 | 0.49 | 98 | 4.4* | 59* | 131*
SMILES | FLuc act counter | SDO1 yeast rescue | APP 5'UTR act | NF-kB neuron act | FLuc inh counter | STAT1 act
O=C(/C=C/c1c[nH]c2ccccc12)c1ccccc1 | 0.7 | -1.4 | 117 | 9.9* | 26 | 136*
Cc1ccc(C(=O)Nc2ccc3c(c2)OCO3)cc1 | 0.1 | -0.34 | 142* | 4.9* | 88* | 82
C/C(=N\N1C(=O)c2ccccc2NC1c1ccco1)c1ccccc1O (stereo unspecified) | 1 | · | 56 | 6.6* | 2 | 117
Cc1ccc(NC(=O)N2CCC(c3ccccc3)C2)cc1C (stereo unspecified) | 0.5 | · | 143* | 5.7* | 49 | 150*
CCC(C)N1C(=O)S/C(=C/c2ccc(N3CCOCC3)cc2C)C1=O (stereo unspecified) | 1 | -0.36 | 61 | 0.5 | 1 | 132*
COCCNc1cc(C)nc2cc(-c3ccc(C)cc3)nn12 | 0.7 | · | 4 | 1.5 | 35 | 119
COc1ccc(-c2cn3nc4c(nc3n2)CCCC4)cc1 | 0.3 | 0.74 | 58 | 2.9 | 68* | 124
O=C(CC(Nc1ccccc1)C(=O)O)c1ccccc1 (stereo unspecified) | 0.2 | -0.98 | · | 3.3* | 78* | ·
c1ccc(CCc2nc(-c3ccccc3)no2)cc1 | 1 | 0.51 | 18 | 1.8 | 2 | 134*
CCOC(=O)N1CCN(C(=O)c2cc(-c3ccc(OCC)cc3)nc3ccccc23)CC1 | 0.1 | -0.57 | -78 | 3.3* | 92* | 146*
CCOC(=O)N1CCN(c2ccc(Cl)cc2)CC1 | 1 | -0.23 | 3 | 1.5 | -3 | 98
CC1(C)CC(=O)C(C=NCc2ccc3c(c2)OCO3)=C(O)C1 | 1 | 0 | -6 | 1.4 | 0 | 99
Cc1ccc(NC(=O)N/C=C/c2ccccc2)cc1 | 0.9 | -0.5 | 105 | 1.5 | 12 | 146*
CCOC(=O)C1C(=O)N(C(=O)c2cncc(Br)c2)CC1c1ccccc1 (stereo unspecified) | 1.1 | 0.17 | 6 | 0.82 | -8 | 110
CC(=O)c1ccc(N(C(=O)CS(=O)CC(=O)Nc2ccc(F)cc2)C(C(=O)NC2CCCCC2)c2cccs2)cc1 (stereo unspecified) | 1.1 | -0.6 | -4 | 1.2 | -6 | 100
Cc1ccc(Cn2nc(C)c(NC(=O)c3nn(C)cc3Cl)c2C)cc1 | 1 | 0.79 | 5 | 1.2 | -1 | 93
O=S(Cc1cc(Oc2ccccc2)nc(-c2ccccc2)n1)c1ccccc1 (stereo unspecified) | 1.1 | -0.45 | -2 | 1.3 | -5 | 99
O=C(c1ccco1)N1CCN(c2ncnc3c(-c4ccccc4)nsc23)CC1 | 1 | -0.95 | 58 | 1.8 | -3 | 129*
O=C1C2C3CCC(C3)C2C(=O)N1c1ccc(OS(=O)(=O)c2ccccc2)cc1 (stereo unspecified) | 0.9 | · | 106 | 1.7 | 10 | 137*
COC(=O)c1sc(NC(=S)NC(=O)c2ccccc2Cl)nc1C | 0.3 | -0.56 | 30 | 1.3 | 67* | 121
Cc1ccc(SCC(=O)NC(=O)NCc2ccccc2)c(C)c1 | 1.1 | -1.4 | 14 | 1.1 | -8 | 104
O=C(N/N=C/c1c[nH]c2ccccc12)c1cc(-c2ccccc2)n[nH]1 | 1 | -0.49 | -7 | 0.54 | 4 | 103

High-throughput results from PubChem.
